Experimental data reported in ChEMBL document CHEMBL3046420, “A new antifungal and cytotoxic C-methylated flavone glycoside from Picea neoveitchii” (2012).

How the values were obtained:
Type in all cases: functional
[1] = Cytotoxicity against Spodoptera litura cells assessed as growth inhibition at 20 mg/L after 24 hr by MTT assay relative to control; details: read-out: GI
Procedure, shortened: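 SL cells were grown in Grace's insect medium with 9% newborn calf serum at 27.5 °C and used in log phase. Cells were seeded in 96-well plates for 24 h, then exposed for 24 h to compound (DMSO stock diluted in medium); controls got 0.5% DMSO. MTT (0.5 mg/mL) was added for 4 h, formazan dissolved in DMSO, and A570 read. Three separate experiments.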

Thielaviopsis paradoxa = assay: Antifungal activity against Ceratocystis paradoxa assessed as mycelial growth inhibition at 100 ug/disc after 2 to 4 days by disk diffusion method relative to control; details: for zone of inhibition at 100 µg/disc: read-out: DIZ; for inhibition of growth at 100 µg/disc: read-out: GI
Procedure, shortened: (§1)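 Disc diffusion on PDA in 90 mm Petri plates. Sterile 5 mm filter paper discs were loaded with 10 µL of a 10 mg/mL MeOH solution, air-dried and set at the plate centre. Four 5 mm fungal plugs were placed inverted 20 mm from the disc. Plates were incubated at 29 °C for 2–4 days, until growth in the MeOH blank reached the centre. The inhibitory zone was measured in mm and expressed as % of the carbendazim zone. Triplicate.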

Alternaria mali = assay: Antifungal activity against Alternaria mali assessed as mycelial growth inhibition at 100 ug/disk after 2 to 4 days by disk diffusion method relative to control; details: for zone of inhibition at 100 µg/disc: read-out: DIZ; for inhibition of growth at 100 µg/disc: read-out: GI; procedure, shortened: as §1
Athelia rolfsii = assay: Antifungal activity against Athelia rolfsii assessed as mycelial growth inhibition at 100 ug/disk after 2 to 4 days by disk diffusion method relative to control; details: Agroathelia rolfsii; for zone of inhibition at 100 µg/disc: read-out: DIZ; for inhibition of growth at 100 µg/disc: read-out: GI; procedure, shortened: as §1
Pyricularia grisea = assay: Antifungal activity against Magnaporthe grisea assessed as mycelial growth inhibition at 100 ug/disk after 2 to 4 days by disk diffusion method relative to control; details: for zone of inhibition at 100 µg/disc: read-out: DIZ; for inhibition of growth at 100 µg/disc: read-out: GI
Procedure, shortened: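 Modified disc diffusion on PDA in 90 mm plates. Each 5 mm filter disc was loaded with 10 µL of a 10 mg/mL MeOH solution, air-dried and placed at the plate centre. Four 5 mm fungal plugs were set 20 mm from the disc. MeOH discs served as blank and carbendazim as positive control. Plates were incubated at 29 °C for 2–4 days. Inhibition zone (mm) was expressed as % of the carbendazim zone. Triplicate.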

Compound | inhibition of growth at 20 µg/mL [1] [%] | zone of inhibition at 100 µg/disc (Thielaviopsis paradoxa) [mm] | inhibition of growth at 100 µg/disc (Thielaviopsis paradoxa) [%] | zone of inhibition at 100 µg/disc (Alternaria mali) [mm] | inhibition of growth at 100 µg/disc (Alternaria mali) [%] | zone of inhibition at 100 µg/disc (Athelia rolfsii) [mm] | inhibition of growth at 100 µg/disc (Athelia rolfsii) [%] | zone of inhibition at 100 µg/disc (Pyricularia grisea) [mm] | inhibition of growth at 100 µg/disc (Pyricularia grisea) [%]
COc1c(-c2ccc(O[C@@H]3O[C@H](CO)[C@@H](O)[C@H](O)[C@H]3O)cc2)oc2c(O[C@@H]3O[C@H](CO)[C@@H](O)[C@H](O)[C@H]3O)c(O)c(C)c(O)c2c1=O | 64.4 | 0 | 0 | 4.3 | 43.4 | 4.8 | 41.4 | 5.7 | 30.6
O=c1c(O[C@@H]2O[C@H](CO)[C@@H](O)[C@H](O)[C@H]2O)c(-c2ccc(O[C@@H]3O[C@H](CO)[C@@H](O)[C@H](O)[C@H]3O)cc2)oc2cc(O)cc(O)c12 | 23.1 | 0 | 0 | 2.4 | 24.2 | 3.7 | 31.9 | 0 | 0
C[C@@H]1O[C@@H](OC[C@H]2O[C@@H](OC(=O)/C=C/c3ccccc3)[C@H](O)[C@@H](O)[C@@H]2O)[C@H](O)[C@H](O)[C@H]1O [GLEDITSCHIASIDE A] | 62.2 | 0 | 0 | 0 | 0 | 0 | 0 | 0 | 0
COc1cc([C@H]2Oc3c(O)cc(CCCO)cc3[C@@H]2CO)ccc1O[C@@H]1O[C@@H](C)[C@H](O)[C@@H](O)[C@H]1O [MASSONIANOSIDE B] | 17.9 | 5.6 | 21.8 | 8.8 | 88.9 | 0 | 0 | 7 | 37.6
COc1c(-c2ccc(O)cc2)oc2c(O[C@@H]3O[C@H](CO)[C@@H](O)[C@H](O)[C@H]3O)c(O)c(C)c(O)c2c1=O | 62.5 | 6.2 | 24.1 | 7.2 | 72.7 | 9.4 | 81 | 7.6 | 40.9
COC(=O)Nc1nc2ccccc2[nH]1 [CARBENDAZIM] | – | 25.7 | 100 | 9.9 | 100 | 11.6 | 100 | 18.6 | 100
O=c1ccc2ccc(O[C@@H]3O[C@H](CO)[C@@H](O)[C@H](O)[C@H]3O)cc2o1 [SKIMMIN] | 15.3 | 1.5 | 5.8 | 0 | 0 | 2.8 | 24.1 | 0 | 0
COc1cc(CCCO)ccc1O[C@@H]1O[C@H](CO)[C@@H](O)[C@H](O)[C@H]1O [DIHYDROCONIFERIN] | 4 | 0 | 0 | 3.1 | 31.3 | 0 | 0 | 8.6 | 46.2
O=C(/C=C/c1ccc(O)cc1)OC[C@H]1O[C@@H](Oc2c(-c3ccc(O)cc3)oc3cc(O)cc(O)c3c2=O)[C@H](O)[C@@H](O)[C@@H]1O [TILIROSIDE] | 65 | 7.1 | 27.6 | 5.5 | 55.6 | 2.6 | 22.4 | 0 | 0
C=C(C)[C@H]1Cc2c(ccc3c2O[C@@H]2COc4cc(OC)c(OC)cc4[C@@H]2C3=O)O1 [ROTENONE] | 74.4 | – | – | – | – | – | – | – | –
O=c1cc(-c2ccc(O)cc2)oc2cc(O[C@@H]3O[C@H](CO)[C@@H](O)[C@H](O)[C@H]3O)cc(O)c12 [APIGETRIN] | 7.8 | 0 | 0 | 5.8 | 58.6 | 4.8 | 41.4 | 3.3 | 17.7
